From ChEMBL document CHEMBL3414528, “Novel naftopidil-related derivatives and their biological effects as alpha1-adrenoceptors antagonists and antiproliferative agents” (Eur J Med Chem, 2015)
pIC50: −log10 of the molar value. Calls of active or inactive are those of the source. The rule behind the calls is not given here.

Experiments:
[1] = Cell cycle arrest in human PC3 cells assessed as accumulation at G0/G1 phase at 10 uM after 24 hrs by propidium iodide staining-based flow cytometry (reference value: 39.20%); type: functional; details: PC-3
Summary of the method: (§1)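 PC-3 cells given compound at 5, 10, 15, 20 or 30 μM, or 0.1% DMSO vehicle, for 24 h; stained with propidium iodide and analysed by flow cytometry for G0/G1, S and G2/M fractions.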

[2] = Cell cycle arrest in human PC3 cells assessed as accumulation at G0/G1 phase at 15 uM after 24 hrs by propidium iodide staining-based flow cytometry (reference value: 39.20%); type: functional; details: PC-3; summary of the method: as §1
[3] = Cell cycle arrest in human PC3 cells assessed as accumulation at S phase at 15 uM after 24 hrs by propidium iodide staining-based flow cytometry (reference value: 27.26%); type: functional; details: PC-3; summary of the method: as §1
[4] = Cell cycle arrest in human PC3 cells assessed as accumulation at S phase at 20 uM after 24 hrs by propidium iodide staining-based flow cytometry (reference value: 27.26%); type: functional; details: PC-3; summary of the method: as §1
[5] = Cell cycle arrest in human PC3 cells assessed as accumulation at S phase at 30 uM after 24 hrs by propidium iodide staining-based flow cytometry (reference value: 27.26%); type: functional; details: PC-3; summary of the method: as §1
[6] = Cell cycle arrest in human PC3 cells assessed as accumulation at G2/M phase at 30 uM after 24 hrs by propidium iodide staining-based flow cytometry (reference value: 33.04%); type: functional; details: PC-3; summary of the method: as §1
[7] = tested on: PC-3; assay: Induction of apoptosis in human PC3 cells assessed as early apoptotic cells at 20 uM after 24 hrs by annexin V/propidium iodide staining-based flow cytometry (reference value: 5.7%); type: functional
Summary of the method: (§2)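 Phosphatidylserine exposure in PC-3 cells after 24 h at 0, 5, 10, 20 or 30 μM, by Alexa Fluor 488 annexin V/PI double staining and flow cytometry; early apoptotic = AV+/PI−, late apoptotic or dead = AV+/PI+.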

[8] = tested on: PC-3; assay: Induction of apoptosis in human PC3 cells assessed as total apoptotic cells at 10 uM after 24 hrs by annexin V/propidium iodide staining-based flow cytometry; type: functional; summary of the method: as §2
[9] = tested on: PC-3; assay: Inhibition of norepinephrine-induced cell proliferation in human PC3 cells at 1.5 to 100 uM by WST-8 assay; type: functional, cell-based
Summary of the method: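 PC-3 cells treated with compound at 100, 75, 50, 25, 12.5, 6.25, 3.0 and 1.5 μM alone or together with norepinephrine (20 or 50 μM); viability by WST-8. Mean ± SEM, two-way ANOVA with post-hoc tests.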

[10] = target: T1, Alpha-1B adrenergic receptor (Rattus norvegicus, UniProt P15823); assay: Antagonist activity at Sprague-Dawley rat spleen adrenergic alpha-1B receptor after 20 mins; details: read-out: pA2 (converted)
T1 sequence (P15823 whole entry): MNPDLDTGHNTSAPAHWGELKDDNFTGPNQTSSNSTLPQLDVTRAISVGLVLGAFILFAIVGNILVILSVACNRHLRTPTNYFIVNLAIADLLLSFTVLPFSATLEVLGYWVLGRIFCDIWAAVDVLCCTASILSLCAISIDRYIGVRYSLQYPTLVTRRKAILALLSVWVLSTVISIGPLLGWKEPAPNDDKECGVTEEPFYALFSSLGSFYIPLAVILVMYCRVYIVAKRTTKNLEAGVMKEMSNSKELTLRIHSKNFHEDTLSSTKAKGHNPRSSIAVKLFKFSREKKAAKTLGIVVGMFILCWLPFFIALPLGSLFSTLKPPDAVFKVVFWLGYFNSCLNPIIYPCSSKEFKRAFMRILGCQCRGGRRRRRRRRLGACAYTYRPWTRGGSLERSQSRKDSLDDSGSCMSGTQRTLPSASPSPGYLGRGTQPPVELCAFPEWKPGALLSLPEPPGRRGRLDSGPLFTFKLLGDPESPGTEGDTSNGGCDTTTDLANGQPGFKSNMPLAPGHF
Summary of the method: (§3)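 Isolated rat tissues (prostatic vas deferens, spleen, thoracic aorta) contracted with cumulative norepinephrine; concentration-response curves recorded in presence of increasing antagonist concentrations, antagonism read as rightward curve shift. Mean ± SEM of five to eight separate experiments.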

[11] = target: T2, Alpha-1D adrenergic receptor (Rattus norvegicus, UniProt P23944); assay: Antagonist activity at Sprague-Dawley rat thoracic aorta adrenergic alpha-1D receptor after 20 mins; details: read-out: pA2 (converted); summary of the method: as §3
T2 sequence (P23944 whole entry): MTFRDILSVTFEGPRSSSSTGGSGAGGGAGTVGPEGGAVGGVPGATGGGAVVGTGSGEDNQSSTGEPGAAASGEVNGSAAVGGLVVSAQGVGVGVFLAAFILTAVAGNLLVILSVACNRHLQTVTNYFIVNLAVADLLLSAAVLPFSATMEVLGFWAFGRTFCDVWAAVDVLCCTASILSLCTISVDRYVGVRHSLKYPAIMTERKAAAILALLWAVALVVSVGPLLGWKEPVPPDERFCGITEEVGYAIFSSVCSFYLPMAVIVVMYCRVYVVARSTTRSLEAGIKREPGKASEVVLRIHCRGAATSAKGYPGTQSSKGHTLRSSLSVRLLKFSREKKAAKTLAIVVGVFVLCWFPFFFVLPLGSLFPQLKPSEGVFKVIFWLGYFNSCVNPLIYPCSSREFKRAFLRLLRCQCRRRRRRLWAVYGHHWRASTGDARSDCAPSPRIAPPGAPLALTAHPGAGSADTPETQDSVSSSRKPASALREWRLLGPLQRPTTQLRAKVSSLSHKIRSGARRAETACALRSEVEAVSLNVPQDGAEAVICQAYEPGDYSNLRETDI

[12] = tested on: DU-145; assay: Cytotoxicity against human DU145 cells after 48 hrs by WST-8 assay; type: functional, cell-based; details: DU-145, 48 h
[13] = tested on: LNCaP; assay: Cytotoxicity against human LNCAP cells after 48 hrs by WST-8 assay; type: functional, cell-based

**Q.** With `COc1ccccc1N1CCN(CCCNC(=O)c2cc3ccccc3n2Cc2ccccc2)CC1` as the compound, how does the Activity [1] read?
**A.** The Activity was 58.5%.

**Q.** And the Activity [2]?
**A.** Its Activity is 70.6%.

**Q.** And the Activity [3]?
**A.** Its Activity is 14.5%.

**Q.** What about the Activity [4] of the same compound?
**A.** Its Activity is 22.2%.

**Q.** What about the Activity [5] of the same compound?
**A.** The Activity was 20.9%.

**Q.** And the Activity [6]?
**A.** Its Activity is 41.7%.

**Q.** And the Activity [7]?
**A.** Its Activity is 44.9%.

**Q.** What about the Activity [8] of the same compound?
**A.** Its Activity is 51.1%.

**Q.** What about the inhibition [9] of the same compound?
**A.** The inhibition was “Active”.

**Q.** What about the Kb [10] of the same compound?
**A.** Its Kb is 141 nM.

**Q.** What about the Kb [11] of the same compound?
**A.** The Kb was 2.75 nM.

**Q.** What about the pIC50 [12] of the same compound?
**A.** Its pIC50 is 4.48.

**Q.** And the pIC50 [13]?
**A.** Its pIC50 is 4.59.
